In this experiment the test system is human washed platelets, SFLLRN-induced P-selectin, flow cytometry. Put plainly: reduced P-selectin exposure on PAR1-stimulated platelets – cell-based, human washed platelets, flow cytometry, dry powder, single point (AID 493031). Particulars: at 10 µM; hits give high values. The method, boiled down: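 Material: washed platelets from individual donors; Also added: SFLLRN stimulation; Dosing: compound at 10 µM; Timing: 20 min compound pretreatment, 15 min SFLLRN activation, 20 min antibody staining; Measured by: flow cytometry, PE anti-P-selectin staining.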

Calls of active or inactive are those of the source.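 How the source made its calls: active means at 10 µM, induced P-selectin expression inhibited by 50% or more; inactive means less than 50% inhibition.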

As for `CCCC(=O)Nc1cccc(NC(=O)c2cccc(S(C)(=O)=O)c2)c1`, the inhibition was 23.9% (inactive).

`CCCC(=O)Nc1cccc(NC(=O)c2ccc(OC)cc2)c1`: the inhibition was 15.3% (inactive).

In the case of `CCCC(=O)Nc1cccc(NC(=O)c2ccc(F)cc2)c1`, the inhibition is 56.9%.

`CCCC(=O)Nc1cccc(NC(=O)c2ccccc2C)c1`: the inhibition was 95.8%.

In the case of `CCCC(=O)Nc1cccc(NC(=O)c2ccc(S(C)(=O)=O)cc2)c1`, the inhibition was 9.82% (inactive).

Take `CCCC(=O)Nc1cccc(NC(=O)c2cnc3ccccc3c2)c1`: the inhibition is 10.4% (inactive).

Take `CCCC(=O)Nc1cccc(NC(=O)c2ccc(C(F)(F)F)cc2)c1`: the inhibition is 21% (inactive).

Take `CCCC(=O)Nc1cccc(NC(=O)c2ccccc2Cl)c1`: the inhibition was 98.3%.

Regarding `CCCC(=O)Nc1cccc(NC(=O)c2cccc([N+](=O)[O-])c2)c1`, the inhibition was 50.7%.

As to `CCCC(=O)Nc1cccc(NC(=O)c2ccc(Cl)cc2)c1`, the inhibition was 73.9%.

On to `CCCC(=O)Nc1cccc(NC(=O)c2cccc(C#N)c2)c1`, for which the inhibition was 66.7%.

With `CCCC(=O)Nc1cccc(NC(=O)c2cccc(Oc3ccccc3)c2)c1`, the inhibition is 92%.

In the case of `CCCC(=O)Nc1cccc(NC(=O)c2cccc(Cl)c2)c1`, the inhibition was 94.1%.

Take `CCCC(=O)Nc1cccc(NC(=O)c2ccccc2F)c1`: the inhibition was 97.4%.

On to `O=C(Nc1ccccc1)c1ccccc1Br`, for which the inhibition was 98.5%.

As to `CCCC(=O)Nc1cccc(NC(=O)c2cccc(NC(C)=O)c2)c1`, the inhibition is 41% (inactive).

In the case of `CCCC(=O)Nc1cccc(NC(=O)c2cccnc2)c1`, the inhibition is 4.33% (inactive).

On to `CCCC(=O)Nc1cccc(NC(=O)c2ccccc2OC)c1`, for which the inhibition is 46.1% (inactive).

Take `CCCC(=O)Nc1cccc(NC(=O)c2ccc(C)cc2)c1`: the inhibition was 21.8% (inactive).

With `CCCC(=O)Nc1cccc(NC(=O)c2ccco2)c1`, the inhibition is 30.5% (inactive).

Turning to `CCCC(=O)Nc1cccc(NC(=O)c2cccc(-c3ccccc3)c2)c1`, the inhibition is 94.4%.

Source of the values: PubChem BioAssay AID493031 (Broad Institute, 2011).
